DAGLB inh: diacylglycerol lipase beta (human) inhibition. Q8NCG7. HEK293T DAGLB membrane lysate, EnzChek fluorogenic substrate. inhibition, % at 5.17 µM. 340,000 compounds, 0.059% hits; in the data active means inhibition above about 34%
PLC-beta3 inh: inhibitors of human phospholipase C beta3 | Q01970 | Purified PLC-beta3, fluorogenic substrate, fluorescence | inhibition, % at 12.2 µM | 370,000 compounds, 0.18% hits
TbMetRS inhib: blocks T. brucei methionyl-tRNA synthetase activity | purified T. brucei MetRS, ATP depletion, Kinase-Glo luminescence | inhibition, % at 11.9 µM | 360,000 compounds, 0.4% hits | AID 624268;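 active means inhibition above a per-plate cutoff of the control wells' mean inhibition plus 3 SD, cut at about 5.5% in these data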
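Measured by: Kinase-Glo luciferase luminescence reporting remaining unconsumed ATP. Material: purified T. brucei MetRS enzyme. Doses: 11.9 µM compound single dose, 0.9% DMSO. Medium: HEPES buffer containing pyrophosphatase, BSA, spermine, DTT. Times: 15 min preincubation, 2 h reaction, all 25 °C. Reagent: methionine, ATP and bulk E. coli tRNA.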
HGIII-sPLA2 inh: Blocks human group III sPLA2 activity; QFRET BODIPY PC-A2 liposome hydrolysis, fluorescence; inhibition, % at 12.2 µM; 370,000 compounds, 0.56% hits; AID 743126;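 active means inhibition above mean plus 3 SD of compounds lying within the high and low control bounds, cut at about 19% in these data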
Target sequence (Q9NZ20 whole entry, looked up): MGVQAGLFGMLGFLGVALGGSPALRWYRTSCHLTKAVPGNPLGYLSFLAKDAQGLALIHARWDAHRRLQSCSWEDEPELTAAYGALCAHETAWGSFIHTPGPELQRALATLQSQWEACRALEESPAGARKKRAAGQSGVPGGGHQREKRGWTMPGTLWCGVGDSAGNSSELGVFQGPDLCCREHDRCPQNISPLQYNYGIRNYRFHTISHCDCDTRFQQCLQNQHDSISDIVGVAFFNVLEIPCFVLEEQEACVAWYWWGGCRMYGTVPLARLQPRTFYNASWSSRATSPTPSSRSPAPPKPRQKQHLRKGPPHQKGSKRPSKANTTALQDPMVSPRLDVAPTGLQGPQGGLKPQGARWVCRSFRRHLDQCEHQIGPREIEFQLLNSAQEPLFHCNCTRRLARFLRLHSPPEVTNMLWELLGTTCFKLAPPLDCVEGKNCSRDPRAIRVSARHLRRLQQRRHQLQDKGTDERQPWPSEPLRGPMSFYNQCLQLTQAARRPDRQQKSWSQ
PLCg1 inh: inhibitors of human phospholipase C gamma1 | P19174 | purified PLC-gamma1, fluorogenic substrate, fluorescence | inhibition, % at 12.2 µM | 370,000 compounds, 0.84% hits; in the data active means inhibition above about 9.5%
PLCgamma1 ctr: inhibits human PLC-gamma1 in PLC-beta3 counter-screen. shares compounds with PLCg1 inh. purified PLC-gamma1, fluorogenic substrate, fluorescence. inhibition, % at 12.3 µM. 3,300 compounds, 3.1% hits. AID 743258; in the data active means inhibition above about 9.5%
PLCb3 confirm: human PLC-beta3 inhibition, confirmation | inhibition, % at 12.3 µM | 3,300 compounds, 1% hits | purified PLC-beta3, fluorogenic substrate fluorescence | shares compounds with PLCg1 inh
Of the large screens only hits and unclear results are named; the others gave an inactive call (follow-up assays come after a bar, where shown). Rows were chosen to be rich in hits. Some 1.9% of all compounds tested hit in one or more screens of this group. Unless noted, no stated cut-off is given here; in the data, active means inhibition above about 11%; inactive means the rest.

CCn1c(=O)c([N+](=O)[O-])c(N2CCSCC2)c2ccccc21	PLCg1 inh 11.7 | PLCgamma1 ctr inactive | PLCb3 confirm inactive
CCOc1c(Cl)cc(CNCC(O)c2ccccc2)cc1OC (stereo not given)	PLCg1 inh 10.6 | PLCgamma1 ctr inactive | PLCb3 confirm inactive
CCOC(=O)c1oc2cc(O)cc(C)c2c(=O)c1-c1cscn1	PLC-beta3 inh 12.1 | PLCgamma1 ctr inactive | PLCb3 confirm inactive
CCc1ccc(Nc2nnc(SCC(=O)Nc3cccc(S(=O)(=O)NC4=NCCCCC4)c3)s2)cc1	PLCg1 inh 9.7 | PLCgamma1 ctr inactive | PLCb3 confirm inactive
O=C(c1nnsc1S(=O)(=O)c1ccc(Cl)cc1)N1CCOCC1	PLCg1 inh 17.5 | PLCgamma1 ctr inactive | PLCb3 confirm inactive
CCc1nnc(NC(=O)CSc2ncnc3c2oc2ccccc23)s1	none
CCSc1nc2c([nH]1)c(=O)n(C)c(=S)n2C	none
CCOc1ccc(CCNC(=O)C2CCCN(S(C)(=O)=O)C2)cc1OCC (stereo not given)	PLC-beta3 inh 13 | PLCgamma1 ctr inactive | PLCb3 confirm inactive
Cc1ccc(OCCn2c(C)nc3ccccc32)cc1	none
c1coc(CN2CN=C(Nc3nc4ccccc4s3)NC2)c1	PLCg1 inh 9.7 | PLCgamma1 ctr inactive | PLCb3 confirm inactive
N#Cc1c(NC(=O)CSc2nnnn2C2CCCCC2)sc2c1CCCC2	PLCg1 inh 10 | PLCgamma1 ctr inactive | PLCb3 confirm inactive
COC[C@@H]1CCCN1c1ccc2c(c1)OCCCN(C1CC1)S2(=O)=O	none (no result: DAGLB inh, TbMetRS inhib)
CCCCC(=O)Nc1ccc(C(=O)Nc2cccnc2)cc1	PLCg1 inh 10.0 | PLCgamma1 ctr inactive | PLCb3 confirm inactive
Cc1cccc(Cn2cc(COC(=O)NCCc3ccccc3)nn2)c1	none (no result: DAGLB inh, TbMetRS inhib)
O=C(c1ccc([N+](=O)[O-])cc1Cl)N1CCN(c2ccccn2)CC1	none
Cc1ccccc1NC(=O)CCC(=O)N/N=C/c1c[nH]c2ccccc12	none
CCC1S/C(=N/N=C/c2cccs2)NC1=O (stereo not given)	PLCg1 inh 15 | PLCgamma1 ctr inactive | PLCb3 confirm inactive
NC1=NC2(CCC(c3ccccc3)CC2)n2c(nc3ccccc32)N1 (stereo not given)	PLC-beta3 inh 14.5, PLCg1 inh 17.8 | PLCgamma1 ctr inactive | PLCb3 confirm inactive
Cc1ccccc1CSCCNC(=S)Nc1ccccc1	none
COc1ccc(N(CC(=O)Nc2cccc(C)c2)S(=O)(=O)c2c(C)n[nH]c2C)cc1	none
CCN1CCN(C(=S)NC(=O)c2cccs2)CC1	none
O=C(CSc1nnc(-c2ccc(Cl)cc2)n1C1CCCCC1)NN=Cc1c(O)ccc2ccccc12	none (no result: DAGLB inh, TbMetRS inhib)
C=CC[C@@H](CC(=O)N[C@H](CO)Cc1ccccc1)C(=O)N[C@@H](COC(=O)[C@@H](CC=C)CC(=O)OC(C)(C)C)Cc1c[nH]c2ccccc12	PLCg1 inh 12 | PLCgamma1 ctr inactive | PLCb3 confirm inactive
Cc1ccc2cc(CCNC(=O)C3CCCC3)c(=O)[nH]c2c1	PLC-beta3 inh 10.8 | PLCgamma1 ctr inactive | PLCb3 confirm inactive
O=C(Cn1nnc(-c2ccncc2)n1)Nc1ccc(Oc2ccccc2)cc1	none (no result: DAGLB inh, TbMetRS inhib)
Cc1cccc(OCC(=O)OCC(=O)N(CC(C)C)c2c(N)n(Cc3ccccc3)c(=O)[nH]c2=O)c1C	PLCg1 inh 14.1 | PLCgamma1 ctr inactive | PLCb3 confirm inactive
Cc1ccc(CN2CCN(Cc3cccc4c3OCO4)CC2CCO)cc1 (stereo not given)	PLC-beta3 inh 15 | PLCgamma1 ctr inactive | PLCb3 confirm inactive
Fc1ccc2nc(-c3ccc(CN4CCC(c5nc6ccccc6[nH]5)CC4)cc3)c(-c3ccccc3)nc2c1	none (no result: DAGLB inh, TbMetRS inhib)
COc1ccc(-c2nc(C)ncc2N=Nc2ccccc2)cc1	none
CC(C)C1S/C(=N/N=C/c2cccs2)NC1=O (stereo not given)	PLCg1 inh 13 | PLCgamma1 ctr inactive | PLCb3 confirm inactive

Assay outcomes (PubChem)
